Measured values from different studies.
Lines come from different studies, so protocols differ.
Target: Casein kinase II subunit alpha (CSNK2A1, Homo sapiens, UniProt P68400)

Structure (SMILES)	test	setting	endpoint	result
Cn1c2c(c3ccc(Cl)c(Cl)c31)C(C#N)C1(CCCCC1)NC2=O (racemic)	thermal stability, DSF	10 µM	ΔTm	0.7 °C
COc1cccc(CNC(=O)c2nc3scc(COCc4ccc(C(=O)O)cc4)c3c(=O)[nH]2)c1	cell-free assay, competition with immobilised ligand	1 µM	remaining binding	90.7%
CNC(=O)c1cc(Oc2ccc(NC(=O)Nc3ccc(Cl)c(C(F)(F)F)c3)cc2)ccn1	cell-free assay	0.5 µM	remaining signal	108%
O=C(Nc1cnc(Oc2ccc(F)cc2)nc1)N1CCc2ncccc2[C@@H]1c1ccc(F)cc1	cell-free assay, competition with immobilised ligand	1 µM	remaining binding	93%
CCCOc1ccc(OC)c(F)c1C(=O)c1ccc(C(=O)N[C@@H]2CNC[C@H]2NC(=O)c2ccc3[nH]ncc3c2)cc1	enzyme activity, inhibitor	10 µM	remaining activity	108%
CCC1(CC)NC(=O)c2c(c3ccc(Cl)c(Cl)c3n2C)C1C#N (stereo not shown)	thermal stability, DSF	10 µM	ΔTm	0 °C
Cc1ccc(Nc2nccc(N(C)c3ccc4c(C)n(C)nc4c3)n2)cc1S(N)(=O)=O	enzyme activity, inhibitor	10 µM	inhibition	-7%
Cc1cnc(NC2CCOCC2)nc1-n1cnc(C(=O)NC(CN)c2cc(F)cc(Cl)c2)c1 (stereo not shown)	enzyme activity, inhibitor, radiometric	1 µM	remaining activity	106%
Cc1ccc(NC(=O)c2ccc(C)c(C(F)(F)F)c2)cc1C#Cc1nn(C2CCC(O)CC2)c2ncnc(N)c12 (stereo not shown)	cell-free assay, inhibitor	10 µM	remaining signal	105%
CCCS(=O)(=O)Nc1ccc(F)c(C(=O)c2c[nH]c3ncc(-c4ccc(Cl)cc4)cc23)c1F	enzyme activity, inhibitor	1 µM	inhibition	< 10%
N#CCCc1ccc2c(c1)-c1[nH]c3ccc([N+](=O)[O-])cc3c1CC(=O)N2	cell-free assay	0.5 µM	remaining signal	91.2%
O=C(Nc1ccc(Oc2ccc(F)cc2)cc1)N1CCc2ncccc2[C@H]1c1ccc(F)cc1	cell-free assay, competition with immobilised ligand	1 µM	remaining binding	99%
CC(C)(C)c1nc2c(s1)c1nc(N)ncc1c1ccc(NS(=O)(=O)c3c(F)cccc3F)c(F)c12	enzyme activity, inhibitor, radiometric	1 µM	remaining activity	88%
COc1cc(Cl)c(C(=O)N[C@@H](CN[C@H]2CC[C@@H](N)CC2)Cc2ccc(C#N)cc2)cc1-c1ccc(CN[C@H](C)c2ccc(C)cc2)o1	enzyme activity, inhibitor	1 µM	remaining activity	104%
COc1cc2ncnc(Nc3ccc(Oc4ccccc4)cc3C)c2cc1OC	enzyme activity, inhibitor	1 µM	inhibition	11%
Cc1ccc(C(=O)NCc2ccsc2)cc1C#Cc1cn(C(C)C)c2ncnc(N)c12	enzyme activity, inhibitor	1 µM	activity vs control	94%

Structure (SMILES)	test	setting	endpoint	result
Cc1sc(C(=O)NC2COC2)cc1-n1cc(NC(=O)Nc2c(F)cccc2Cl)cn1	enzyme activity, inhibitor	10 µM	remaining activity	97%
CN1CCC2(CC1)NC(=O)c1c(c3ccc(Cl)c(Cl)c3n1C)C2C#N (racemic)	thermal stability, DSF	10 µM	ΔTm	2.5 °C
FC(F)c1nc2ccccc2n1-c1nc(N2CCOCC2)nc(N2CCOCC2)n1	enzyme activity, inhibitor	10 µM	remaining activity	54%
Nc1nc(NC2CCCCC2)sc1C(=O)c1ccccc1	enzyme activity, inhibitor	10 µM	remaining activity	114%
C[S+]([O-])c1ccc(-c2nc(-c3ccncc3)c(-c3ccc(F)cc3)[nH]2)cc1 (stereo not shown)	cell-free assay	0.5 µM	remaining signal	86.2%
NS(=O)(=O)c1cc(NC(=O)Cc2ccccc2)ccc1Oc1cccc(Cl)c1	cell-free assay, competition with immobilised ligand	1 µM	remaining binding	96%
CCN(CC)CCNC(=O)c1c(C)[nH]c(/C=C2\C(=O)Nc3ccc(F)cc32)c1C	enzyme activity, inhibitor	0.3 µM	inhibition	-7%
C[C@H](NC(=O)c1cnc2n1[C@](C)(Cc1ccc(C#N)cc1)C(=O)N2c1cc(Cl)c(F)c(Cl)c1)C(=O)NC1(c2ccccn2)CC1	cell-free assay, competition with immobilised ligand	1 µM	remaining binding	81%
Oc1cccc(-c2nc(N3CCOCC3)c3oc4ncccc4c3n2)c1	enzyme activity, inhibitor	10 µM	remaining activity	102%
CN(C)C(=O)Cn1cc(-c2nc([C@@](C)(c3ccc(-c4cnc(N)nc4)cc3)C3CC3)no2)cn1	cell-free assay, competition with immobilised ligand	1 µM	remaining binding	88%
COc1cc(Nc2cnc(C#N)c(O[C@H](C)CN(C)C)n2)ncc1-c1cnn(C)c1	enzyme activity, inhibitor, radiometric	10 µM	remaining activity	87%
FC(F)(F)c1ccc2c(c1)nc(-c1cccnc1)n2C1CC1	cell-free assay, competition with immobilised ligand	1 µM	remaining binding	100%
Nc1nc(Nc2ccccc2)sc1C(=O)c1c(F)cccc1F	enzyme activity, inhibitor	10 µM	remaining activity	111%
O=C(O)c1cc(-c2ccc(C3CCNCC3)cc2)c2ccc(-c3ccc(C(F)(F)F)cc3)cc2c1	cell-free assay, competition with immobilised ligand	1 µM	remaining binding	100%
Cn1c2c(c3ccc(Cl)c(Cl)c31)C(C#N)C(C)(C)NC2=O (stereo not shown)	thermal stability, DSF	10 µM	ΔTm	2.6 °C
